Measured values published in ChEMBL document CHEMBL1681637, “Synthesis and antitubercular activity of monocyclic nitroimidazoles: insights from econazole” (Bioorg Med Chem Lett, 2011).
≈ marks a conversion by molar mass, not a printed value.

System: Mycobacterium tuberculosis
Assay: Antitubercular activity against multidrug-resistant Mycobacterium tuberculosis H37Rv after 7 days by alamar blue assay
Type: functional
Details: 168 h

| Compound | MIC [µg/mL] |
| --- | --- |
| O=[N+]([O-])c1cn(CC(O)c2ccc(Cl)cc2)c(Br)n1 (racemic) | 64 (≈ 185 µM) |
| O=[N+]([O-])c1cn(CC(O)c2ccc(Cl)cc2Cl)cn1 (racemic) | 32 (≈ 106 µM) |
| Cc1nc([N+](=O)[O-])cn1CC(O)c1ccc(Cl)cc1Cl (racemic) | > 256 |
| O=[N+]([O-])c1cn(CC(O)c2ccc(Cl)cc2Cl)c(Br)n1 (racemic) | 2 (≈ 5.25 µM) |
| O=[N+]([O-])c1cn(CC(O)c2ccc(F)cc2F)cn1 (racemic) | 256 (≈ 951 µM) |
| O=[N+]([O-])c1cn(CC(O)c2ccc(F)cc2F)c(Br)n1 (racemic) | 64 (≈ 184 µM) |
| O=[N+]([O-])c1cn(CC(O)c2ccc(F)cc2)c(Br)n1 (racemic) | 128 (≈ 388 µM) |
| O=[N+]([O-])c1ccc(C(O)Cn2cc([N+](=O)[O-])nc2Br)cc1 (racemic) | 64 (≈ 179 µM) |
| O=[N+]([O-])c1cn(CC(O)c2ccc(-c3ccccc3)cc2)c(Br)n1 (racemic) | > 256 |
| O=[N+]([O-])c1cn(CC(O)c2ccccc2)c(Br)n1 (racemic) | 32 (≈ 103 µM) |
| Cc1ccc(C(O)Cn2cc([N+](=O)[O-])nc2Br)c(C)c1 (racemic) | 128 (≈ 376 µM) |
| O=[N+]([O-])c1cn(CC(OCc2ccc(Cl)cc2)c2ccc(Cl)cc2Cl)cn1 (racemic) | > 256 |
| Cc1nc([N+](=O)[O-])cn1CC(OCc1ccc(Cl)cc1)c1ccc(Cl)cc1Cl (racemic) | > 256 |
| O=[N+]([O-])c1cn(CC(OCc2ccc(Cl)cc2)c2ccc(Cl)cc2Cl)c(Br)n1 (racemic) | > 256 |
| O=[N+]([O-])c1cn(CC(OCc2ccc(Cl)cc2)c2ccc(F)cc2F)cn1 (racemic) | > 256 |
| O=[N+]([O-])c1cn(CC(OCc2ccc(Cl)cc2)c2ccc(F)cc2F)c(Br)n1 (racemic) | > 256 |
| O=[N+]([O-])c1cn(CC(OCc2ccccc2F)c2ccc(Cl)cc2Cl)cn1 (racemic) | > 256 |
| O=[N+]([O-])c1cn(CC(OCc2ccc(F)cc2)c2ccc(Cl)cc2Cl)cn1 (racemic) | > 256 |
| O=[N+]([O-])c1cn(CC(OCc2ccccc2F)c2ccc(Cl)cc2Cl)c(Br)n1 (racemic) | > 256 |
| O=[N+]([O-])c1cn(CC(OCc2ccc(F)cc2)c2ccc(Cl)cc2Cl)c(Br)n1 (racemic) | > 256 |
| O=[N+]([O-])c1cn(CC(OCc2ccc(F)cc2F)c2ccc(Cl)cc2Cl)cn1 (racemic) | > 256 |
| O=[N+]([O-])c1cn(CC(OCc2cc(F)ccc2F)c2ccc(Cl)cc2Cl)cn1 (racemic) | > 256 |
| O=[N+]([O-])c1cn(CC(OCc2ccc(OC(F)(F)F)cc2)c2ccc(Cl)cc2Cl)cn1 (racemic) | > 256 |
| O=[N+]([O-])c1cn(CC(OCc2cc(F)cc(F)c2)c2ccc(Cl)cc2Cl)cn1 (racemic) | > 256 |
| O=[N+]([O-])c1cn(CC(OCc2cc(F)cc(F)c2)c2ccc(Cl)cc2Cl)c(Br)n1 (racemic) | > 256 |

| Compound | MIC [µg/mL] |
| --- | --- |
| O=[N+]([O-])c1cn(CC(OCc2ccc(F)cc2)c2ccc(F)cc2F)cn1 (racemic) | > 256 |
| O=[N+]([O-])c1cn(CC(OCc2ccc(OC(F)(F)F)cc2)c2ccc(F)cc2F)cn1 (racemic) | > 256 |
| O=[N+]([O-])c1cn(CC(OCc2cc(F)cc(F)c2)c2ccc(F)cc2F)cn1 (racemic) | > 256 |
| COc1nc([N+](=O)[O-])cn1CC(O)c1ccc(Cl)cc1Cl (racemic) | 0.5 (≈ 1.51 µM) |
| COc1nc([N+](=O)[O-])cn1CC(O)c1ccc(F)cc1F (racemic) | 4 (≈ 13.4 µM) |
| COc1nc([N+](=O)[O-])cn1CC(O)c1ccc(F)cc1 (racemic) | 16 (≈ 56.9 µM) |
| COc1nc([N+](=O)[O-])cn1CC(O)c1ccc(Cl)cc1 (racemic) | 16 (≈ 53.7 µM) |
| COc1nc([N+](=O)[O-])cn1CC(O)c1ccc([N+](=O)[O-])cc1 (racemic) | 16 (≈ 51.9 µM) |
| COc1nc([N+](=O)[O-])cn1CC(O)c1ccc(-c2ccccc2)cc1 (racemic) | 0.5 (≈ 1.47 µM) |
| CSc1nc([N+](=O)[O-])cn1CC(O)c1ccc(Cl)cc1Cl (racemic) | 16 (≈ 45.9 µM) |
| COc1nc([N+](=O)[O-])cn1CC(O)c1ccccc1 (racemic) | 8 (≈ 30.4 µM) |
| COc1nc([N+](=O)[O-])cn1CC(O)c1ccc(C)cc1C (racemic) | 16 (≈ 54.9 µM) |
| COc1nc([N+](=O)[O-])cn1CC(OCc1ccc(Cl)cc1)c1ccc(Cl)cc1Cl (racemic) | > 256 |
| CSc1nc([N+](=O)[O-])cn1CC(OCc1ccc(F)cc1)c1ccc(Cl)cc1Cl (racemic) | > 256 |
| COc1nc([N+](=O)[O-])cn1CC(OCc1ccc(OC(F)(F)F)cc1)c1ccc(Cl)cc1Cl (racemic) | > 256 |
| COc1nc([N+](=O)[O-])cn1CC(OCc1ccc(Cl)cc1)c1ccc(F)cc1F (racemic) | > 16 |
| COc1nc([N+](=O)[O-])cn1CC(OCc1ccc(F)cc1)c1ccc(F)cc1F (racemic) | > 32 |
| COc1nc([N+](=O)[O-])cn1CC(OCc1ccc(OC(F)(F)F)cc1)c1ccc(F)cc1F (racemic) | > 256 |
| COc1nc([N+](=O)[O-])cn1CC(OCc1cc(F)cc(F)c1)c1ccc(Cl)cc1Cl (racemic) | > 256 |
| COc1nc([N+](=O)[O-])cn1CC(OCc1ccc(F)cc1)c1ccc(Cl)cc1Cl (racemic) | > 256 |
| CSc1nc([N+](=O)[O-])cn1CC(OCc1ccc(Cl)cc1)c1ccc(Cl)cc1Cl (racemic) | > 256 |
| CSc1nc([N+](=O)[O-])cn1CC(OCc1cc(F)cc(F)c1)c1ccc(Cl)cc1Cl (racemic) | > 256 |
| CSc1nc([N+](=O)[O-])cn1CC(OCc1ccc(Cl)cc1)c1ccc(F)cc1F (racemic) | > 256 |
| Clc1ccc(COC(Cn2ccnc2)c2ccc(Cl)cc2Cl)cc1 (stereo not given) [ECONAZOLE] | 16 (≈ 41.9 µM) |
| O=[N+]([O-])c1cn2c(n1)OC[C@@H](OCc1ccc(OC(F)(F)F)cc1)C2 [PRETOMANID] | 0.13 (≈ 0.362 µM) |

System: Mycobacterium tuberculosis
Assay: Antitubercular activity against multidrug-resistant Mycobacterium tuberculosis H37Rv under anaerobic condition after 7 days by GFP reporter gene assay
Type: functional
Details: 168 h
Procedure, shortened: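 GFP-expressing Mtb H37Rv, made non-replicating by the Wayne hypoxia model, was added to 2-fold DMSO serial compound dilutions inside an anaerobic chamber. Plates were held at 37 °C for 7 days under anaerobiosis, then diluted 10-fold into fresh medium and outgrown for 2 days. Fluorescence was read at ex 485/em 520 nm. MIC was the lowest concentration giving 80% fluorescence inhibition versus bacteria-only wells.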

| Compound | MIC [µg/mL] |
| --- | --- |
| O=[N+]([O-])c1cn(CC(O)c2ccc(Cl)cc2Cl)c(Br)n1 (racemic) | 8 (≈ 21 µM) |
| COc1nc([N+](=O)[O-])cn1CC(O)c1ccc(Cl)cc1Cl (racemic) | 4 (≈ 12 µM) |
| COc1nc([N+](=O)[O-])cn1CC(O)c1ccc(F)cc1F (racemic) | 4 (≈ 13.4 µM) |
| COc1nc([N+](=O)[O-])cn1CC(O)c1ccc(-c2ccccc2)cc1 (racemic) | 1 (≈ 2.95 µM) |
| O=[N+]([O-])c1cn2c(n1)OC[C@@H](OCc1ccc(OC(F)(F)F)cc1)C2 [PRETOMANID] | 2 (≈ 5.57 µM) |
